Data: paper PMC4703501 (Leukemia, 2015)
Entries after “also recorded” stand apart in the source; their conditions may differ.

Assays:
[1] = tested on: Z138C; experiment: GI50 growth inhibition assay; format: cell-based; settings: Homo sapiens, 96 h
Summary of the method: (§1)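 Cells from ATCC were grown in DMEM or RPMI with 10% FBS and penicillin-streptomycin at 37°C, humidified, 5% CO₂, and tested mycoplasma-negative. They were seeded at 2.5×10³ cells per 0.1 ml per well. Test compound was added 24 hrs after plating at a range of concentrations. Viable cells were measured by Cell Titer Blue from duplicate wells 96 hrs after treatment.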

[2] = tested on: DLD-1; experiment: GI50 growth inhibition assay; format: cell-based; settings: Homo sapiens, DLD-1, 96 h
Summary of the method: (§2)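 Cell lines were grown in DMEM or RPMI with 10% FBS and pen-strep at 37°C, 5% CO₂, and were mycoplasma-negative. Cells were seeded at 2.5×10³ per 0.1 ml per well, and test compound was added 24 hrs later at the indicated concentrations. Viable cells were measured by resazurin (Cell Titer Blue) read-out 96 hrs post-treatment in duplicate wells.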

[3] = tested on: COLO-205; experiment: GI50 growth inhibition assay; format: cell-based; settings: Homo sapiens, COLO 205, 96 h
Summary of the method: as §2

[4] = tested on: HCT-15; experiment: GI50 growth inhibition assay; format: cell-based; settings: Homo sapiens, HCT-15, 96 h
Summary of the method: as §2

[5] = tested on: MIA-PaCa-2; experiment: GI50 growth inhibition assay; format: cell-based; settings: Homo sapiens, MIA PaCa-2, 96 h
Summary of the method: as §1

[6] = tested on: SNU-398; experiment: GI50 growth inhibition assay; format: cell-based; settings: Homo sapiens, SNU-398, 96 h
Summary of the method: as §2

[7] = tested on: MDA-MB-231; experiment: GI50 growth inhibition assay; format: cell-based; settings: Homo sapiens, MDA-MB-231, 96 h
Summary of the method: as §2

[8] = tested on: MDA-MB-157; experiment: GI50 growth inhibition assay; format: cell-based; settings: Homo sapiens, MDA-MB-157, 96 h
Summary of the method: as §2

[9] = tested on: BT-474; experiment: GI50 growth inhibition assay; format: cell-based; settings: Homo sapiens, BT-474, 96 h
Summary of the method: as §1

[10] = tested on: BT-20; experiment: GI50 growth inhibition assay; format: cell-based; settings: Homo sapiens, BT-20, 96 h
Summary of the method: as §2

[11] = biological target: CDK1 (Homo sapiens, UniProt P06493); experiment: in vitro kinase assay; format: biochemical; settings: data not shown
[12] = biological target: CDK2 (Homo sapiens, UniProt P24941); experiment: in vitro kinase assay; format: biochemical; settings: data not shown
[13] = biological target: CDK5 (Homo sapiens, UniProt Q00535); experiment: in vitro kinase assay; format: biochemical; settings: data not shown
[14] = biological target: CDK8 (Homo sapiens, UniProt P49336); experiment: in vitro kinase assay; format: biochemical; settings: data not shown
[15] = tested on: Z138C cells; experiment: cell cycle distribution, propidium iodide flow cytometry; format: cell-based, human; settings: 24 hours
Summary of the method: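 Z138C cells were treated with DMSO or increasing concentrations of test compound for 24 hours. They were then ethanol-fixed, PBS-washed and stained with RNase plus propidium iodide at 37°C for 20 min. DNA content was measured by flow cytometry to assign cell-cycle phases.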

[16] = tested on: Granta 519 and Z138C cells; experiment: apoptosis markers; format: cell-based, human
Summary of the method: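 Granta 519 and Z138C cells were treated with test compound, then lysed in NP-40 buffer. Western blots on nitrocellulose assessed full-length caspases 3, 7 and 9 and PARP cleavage as apoptosis markers.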

[17] = tested on: Granta 519 and Z138C cells; experiment: CDK4/CYCLIN D/Rb pathway western blot; format: cell-based, human; settings: 24 hours
Summary of the method: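 Granta 519 and Z138C cells (RPMI or DMEM, 10% FBS, pen-strep, 37°C, 5% CO₂) received vehicle or increasing concentrations of test compound for 24 hours. Whole-cell extracts were made in NP-40 lysis buffer (Tris pH 7.4, NaF, Na₃VO₄), run on SDS-PAGE and blotted to nitrocellulose. Detection used infrared imaging, GAPDH was the loading control, and 4 independent experiments were done.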

[18] = tested on: exponentially growing Z138 cells; experiment: p65; format: cell-based, human; settings: 24 hrs
Summary of the method: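 Exponentially growing Z138 cells were exposed to test compound. Whole-cell extracts were probed by western blot for p65 (NF-kB) phosphorylation.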

[19] = tested on: HeLa cells; experiment: TNF-α induced p65 NF-kB phosphorylation western blot; format: cell-based, human; settings: 5ng/ml TNF-α for 5 min after treatment
Summary of the method: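 Positive-control system: HeLa cells were pretreated with test compound, then stimulated with 5ng/ml TNF-α for 5 min. Phospho-p65 NF-kB was assessed by western blot of whole-cell extracts.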

[20] = tested on: primary patient-derived MCL cells (MEM1 ibrutinib-sensitive, MEM2 ibrutinib-resistant); experiment: Annexin V staining of primary patient-derived MCL; format: cell-based, human; settings: 5µM ON123300; 24 hrs (legend: 18 hrs)
Summary of the method: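 Patient MCL specimens (lymph node or peripheral blood) made into single-cell suspensions and cryopreserved in 90% FBS/10% DMSO in liquid nitrogen. Cells exposed to the indicated concentrations of test compound for 18 hrs. Apoptosis read as FITC-Annexin V staining by flow cytometry.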

[21] = maximum tolerated dose study; format: in vivo, CD-1 mice
Summary of the method: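 Female CD-1 mice (10–12 weeks), n=3 per group, were used. One arm received a single ip dose of 100 or 200 mg/kg, with toxicity signs and body weight followed for 7 days. The other arm received 200mg/kg ip for 5 consecutive days, followed for 10 days.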

[22] = plasma level pharmacokinetics; format: in vivo, CD-1 mice; settings: for area under the curve (AUC) as molar concentration / area under the curve (AUC): plasma
Summary of the method: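 Female CD-1 mice (10–12 weeks) received 50mg/kg test compound dissolved in water, ip or by oral gavage. Sampling was at 10, 30 min and 1, 2, 4, 8 h, n=2 per time point, with heart-puncture blood into heparin/EDTA tubes. Plasma was analysed by LC/MS, and AUC was calculated by the trapezoidal rule.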

[23] = tested on: Z138C xenograft; experiment: Z138C tumor xenograft assay; format: in vivo, nu/nu mice
[24] = tested on: MCL cell lines; experiment: GI50 assays, MCL cell lines versus other tumor types; format: cell-based, human; settings: over a 96 hr period
Summary of the method: as §2

[25] = previous studies; cited from earlier work

Chain of CDK5 (Q00535 whole entry): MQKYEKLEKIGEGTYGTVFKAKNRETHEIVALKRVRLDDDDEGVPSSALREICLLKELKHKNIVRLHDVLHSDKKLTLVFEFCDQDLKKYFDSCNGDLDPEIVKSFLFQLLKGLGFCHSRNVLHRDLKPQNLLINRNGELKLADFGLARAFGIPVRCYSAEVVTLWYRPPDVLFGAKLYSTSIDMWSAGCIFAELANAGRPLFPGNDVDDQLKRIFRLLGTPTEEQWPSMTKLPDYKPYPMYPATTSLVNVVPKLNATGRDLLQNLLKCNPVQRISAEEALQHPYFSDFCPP
Chain of CDK5 (Q15078 99-307 partner limits assumed): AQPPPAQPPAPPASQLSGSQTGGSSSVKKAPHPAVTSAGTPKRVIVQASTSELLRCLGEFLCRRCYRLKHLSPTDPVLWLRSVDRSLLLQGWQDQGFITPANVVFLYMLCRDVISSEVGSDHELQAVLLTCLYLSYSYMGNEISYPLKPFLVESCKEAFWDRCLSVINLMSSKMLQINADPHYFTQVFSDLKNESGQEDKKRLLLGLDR
Chain of CDK8 (P49336 whole entry): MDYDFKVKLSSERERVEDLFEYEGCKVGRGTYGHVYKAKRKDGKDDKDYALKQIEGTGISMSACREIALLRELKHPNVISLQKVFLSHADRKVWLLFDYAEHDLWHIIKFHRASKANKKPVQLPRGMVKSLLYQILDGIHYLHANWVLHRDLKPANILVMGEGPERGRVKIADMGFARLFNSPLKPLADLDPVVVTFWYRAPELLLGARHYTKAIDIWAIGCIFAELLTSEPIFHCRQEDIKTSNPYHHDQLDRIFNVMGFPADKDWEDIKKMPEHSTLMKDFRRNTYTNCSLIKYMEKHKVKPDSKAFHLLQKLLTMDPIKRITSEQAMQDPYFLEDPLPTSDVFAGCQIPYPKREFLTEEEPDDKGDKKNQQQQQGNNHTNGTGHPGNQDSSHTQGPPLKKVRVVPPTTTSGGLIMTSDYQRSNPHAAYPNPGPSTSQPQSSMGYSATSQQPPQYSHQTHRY
Chain of CDK8 (P24863 whole entry partner): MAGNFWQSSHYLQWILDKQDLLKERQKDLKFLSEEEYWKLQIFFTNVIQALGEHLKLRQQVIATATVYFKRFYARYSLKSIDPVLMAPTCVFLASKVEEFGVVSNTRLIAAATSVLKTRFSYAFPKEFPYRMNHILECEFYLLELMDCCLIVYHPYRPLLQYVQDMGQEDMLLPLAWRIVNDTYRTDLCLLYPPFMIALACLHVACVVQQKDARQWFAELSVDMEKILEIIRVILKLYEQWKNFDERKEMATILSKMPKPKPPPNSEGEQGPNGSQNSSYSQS
Chain of CDK1 (P06493 whole entry): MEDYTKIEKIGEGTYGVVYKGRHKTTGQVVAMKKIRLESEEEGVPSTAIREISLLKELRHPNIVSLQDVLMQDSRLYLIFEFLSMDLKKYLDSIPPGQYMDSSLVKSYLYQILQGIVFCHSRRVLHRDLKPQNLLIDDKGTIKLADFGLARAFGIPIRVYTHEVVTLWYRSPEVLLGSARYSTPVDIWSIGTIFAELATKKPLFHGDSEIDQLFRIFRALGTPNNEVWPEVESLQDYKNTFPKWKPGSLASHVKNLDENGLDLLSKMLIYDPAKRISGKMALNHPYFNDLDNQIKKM
Chain of CDK1 (P14635 whole entry, further chain): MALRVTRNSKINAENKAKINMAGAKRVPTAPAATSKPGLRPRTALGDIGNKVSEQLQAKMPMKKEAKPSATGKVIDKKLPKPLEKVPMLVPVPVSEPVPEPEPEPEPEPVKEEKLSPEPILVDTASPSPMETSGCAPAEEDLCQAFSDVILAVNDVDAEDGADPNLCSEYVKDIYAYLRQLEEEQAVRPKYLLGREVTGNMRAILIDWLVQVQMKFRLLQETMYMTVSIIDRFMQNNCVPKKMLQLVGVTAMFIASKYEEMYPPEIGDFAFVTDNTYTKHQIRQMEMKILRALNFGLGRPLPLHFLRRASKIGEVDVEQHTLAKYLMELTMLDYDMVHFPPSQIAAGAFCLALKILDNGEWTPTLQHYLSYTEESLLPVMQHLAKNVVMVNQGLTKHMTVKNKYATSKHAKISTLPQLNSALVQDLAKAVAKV

CN1CCN(c2ccc(Nc3ncc4cc(C#N)c(=O)n(C5CCCC5)c4n3)cc2)CC1 [ON123300, 8-cyclopentyl-2-[4-(4-methyl-piperazin-1-yl)-phenylamino]-7-oxo-7,8-dihydro-pyrid o[2,3-d]pyrimidine-6-carbonitrile]
GI50 [1]: 25 nM | GI50 [2]: 100 nM | GI50 [3]: 200 nM | GI50 [4]: 400 nM | GI50 [5]: 250 nM | GI50 [6]: 300 nM | GI50 [7]: 200 nM | GI50 [8]: 250 nM | GI50 [9]: 250 nM | GI50 [10]: 100 nM | inhibitory activity against CDK1 [11]: little inhibitory activity | inhibitory activity against CDK2 [12]: little inhibitory activity | inhibitory activity against CDK5 [13]: little inhibitory activity | inhibitory activity against CDK8 [14]: little inhibitory activity | concentrations at which cells accumulated in the G1 phase [15]: 0.1 to 1.0 µM | accumulation of cells in the sub-G1 phase ([15]; for ON123300 at higher concentrations): eventually accumulated in the sub-G1 phase | PARP cleavage at lower concentrations ([16]; 72–96 hrs incubation, data not shown): readily resulted in PARP cleavage | concentration at which PARP cleavage is seen ([16]; 24 hrs): greater than or equal to 2.5 µM | levels of full-length caspases 3, 7 and 9 ([16]; 24 hrs): decreases in the levels of full-length forms of caspases 3, 7 and 9 | levels of CDK4 and CDK2 [17]: unaffected | p21 levels [17]: loss of p21 levels | levels of CYCLIN D1 ([17]; as a function of concentration): declined | phosphorylation of pRb and p130 ([17]; increasing concentrations): inhibited the phosphorylation of pRb and p130 | phosphorylation status of p65 (NF-kB) [18]: no change | phosphorylation status of p65 [19]: little or no effect | cells stained Annexin V+ [20]: ~100% | survival rate ([21]; 200mg/kg ip for 5 consecutive days, at least 10 days post-administration): 100% | signs of toxicity ([21]; 200mg/kg ip for 5 consecutive days, data not shown): did not exhibit any signs of toxicity | toxicity ([21]; mice, administered orally or intraperitoneally): minimally toxic | survival rate ([21]; single ip dose 100 or 200 mg/kg, 7 days): 100% | signs of toxicity and body weights ([21]; single ip dose 100 or 200 mg/kg, monitored 7 days): No signs of toxicity or weight loss | oral bioavailability ([22]; mice): orally bio-available | area under the curve (AUC) as molar concentration ([22]; 50mg/kg ip): 16.71 µM/ml/hr | area under the curve (AUC) ([22]; 50mg/kg ip injection): 7.18 µg/mL/h | area under the curve (AUC) ([22]; 50mg/kg oral gavage (po)): 2.78 µg/mL/h | area under the curve (AUC) as molar concentration ([22]; 50mg/kg po): 6.47 µM/ml/hr | total body weights ([23]; 100mg/kg daily treatment): did not cause a significant reduction | tumor growth ([23]; 100mg/kg daily, ip, 2-week period, p<0.05): significantly inhibited; also recorded: markedly inhibited tumor growth | concentrations inducing growth arrest and cell death [24]: 25 to 50 nM | blood-brain barrier crossing [25]: readily crosses the blood-brain barrier
